# Hits are enriched below; roughly 5.5% of the tested compounds scored in any of these assays.
# PLAP act = activators of human placental alkaline phosphatase. P05187. purified PLAP enzyme, luminescent substrate read-out; stronger effect = higher value. activation fold at 20 µM. hit rate 1.2% among 96,000; in the data active = activation fold above about 2
# Target sequence (P05187 whole entry, looked up): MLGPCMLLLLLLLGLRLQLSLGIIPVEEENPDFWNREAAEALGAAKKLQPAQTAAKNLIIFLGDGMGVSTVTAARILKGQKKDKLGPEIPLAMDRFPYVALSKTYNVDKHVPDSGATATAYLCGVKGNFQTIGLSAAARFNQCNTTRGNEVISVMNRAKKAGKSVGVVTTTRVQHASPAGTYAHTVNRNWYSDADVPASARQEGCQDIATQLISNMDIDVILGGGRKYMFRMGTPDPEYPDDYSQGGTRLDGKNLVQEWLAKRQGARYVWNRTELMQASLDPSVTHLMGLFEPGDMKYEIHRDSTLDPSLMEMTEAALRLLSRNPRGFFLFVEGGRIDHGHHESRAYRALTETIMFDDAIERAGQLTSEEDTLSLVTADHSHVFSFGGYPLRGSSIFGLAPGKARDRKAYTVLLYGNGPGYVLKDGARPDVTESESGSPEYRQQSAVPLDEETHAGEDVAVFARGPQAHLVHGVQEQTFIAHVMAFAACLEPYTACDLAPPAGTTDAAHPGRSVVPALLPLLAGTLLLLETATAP
# PostGolgi ctrl = yeast control strain growth, post-Golgi counter-screen; inhibition, % at 10 µM; hit rate 5% among 98,000; efflux-deficient yeast background strain, growth absorbance A615, 16 h; AID 738
# E coli WT exp = blocks growth of wild type E. coli BW25113. growth inhibition, % at 100 µM. OD600 absorbance. hit rate 0.15% among 98,000;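 active = growth inhibition above about 50% at one test dose, limit read from the data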;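 note: growth measured after 20 h incubation at 37 °C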
# HePTP inh = human HePTP phosphatase inhibition. recombinant HePTP phosphatase activity, OD absorbance. inhibition, % at 20 µM. hit rate 0.64% among 110,000; in the data active = inhibition above about 50%
# PostGolgi yeast = growth inhibition of a yeast mutant, post-Golgi transport screen | post-Golgi transport phenotypic cell assay | inhibition, % at 10 µM | hit rate 0.9% among 98,000 | AID 739;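 note: yeast cells grown in 1536-well plates; yeast grown about 18 h at 30C before absorbance read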
# Ecoli tolC = E. coli tolC mutant growth inhibition. E. coli BW25113 tolC mutant growth, OD615. growth inhibition, % at 10 µM (by protocol). hit rate 2.2% among 65,000;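 active = growth inhibition at or above a cutoff equal to the mean over every tested compound plus 3 SD, cut at about 60% in these data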;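 note: growth measured after 20 h incubation at 37 °C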
#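 Test system: tolC-deleted E. coli BW25113; medium: LB with kanamycin 50 µg/mL; compound: single-point testing at 10 µM; incubation: 20 h compound exposure of bacteria at 37 °C; signal: OD at 615 nm; evaluation: growth inhibition in percent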
# Numbers stand for hits; 0 = inactive; - = not tested or not shown. Cut-off read from the data, not from the text of the source, unless noted: active = inhibition above about 30%; inactive = the rest.
SMILES,PLAP act,PostGolgi ctrl,E coli WT exp,HePTP inh,PostGolgi yeast,Ecoli tolC
Cc1noc(C)c1COC(=O)c1ccccc1Sc1ccccc1C#N,0,30,0,0,0,0
CC(=O)Nc1cccc(NC(=O)CC(c2ccccc2)c2ccccc2)c1,-,-,-,0,-,-
COC(=O)c1c(NC(=O)c2ccccc2F)sc2c1CCCCC2,-,-,-,0,-,-
N/C(Cc1ccc(Cl)c(Cl)c1)=N\OC(=O)c1cccs1,0,79.2,0,-,0,-
O=C(Nc1cccc(Cl)c1)N(CCN1CCOCC1)Cc1ccccc1F,0,0,0,-,0,-
COc1ccc(O)c(C(=O)CC(=O)c2ccc(F)cc2)c1,0,35,0,0,33,100
CC(C)(C)n1nnnc1C(c1cccs1)N1CCCc2ccccc21 (stereo unspecified),0,0,0,0,0,82.0
O=C(CSc1ncccc1-c1nc2ccccc2[nH]1)NCc1ccco1,2,0,0,0,34,0
O=C(Cc1ccccc1)NC(=S)N1CCCc2ccccc21,-,-,-,0,-,-
O=C(CSc1ccc2ccccc2c1)Nc1ccncc1,0,92.2,0,-,103.2,-
COc1nnc(OC)c2ccccc12,0,0,0,0,0,0
COc1ccc(/C=C2\C=C(c3ccc(Cl)cc3)OC2=O)cc1[N+](=O)[O-],-,-,-,0,-,-
c1ccc(-c2nnc3sc(Cc4cccs4)nn23)cc1,-,30,0,0,0,0
Cc1c(CCOC(=O)C23CC4CC(CC(C)(C4)C2)C3)sc[n+]1Cc1ccccc1,0,34,0,-,0,-
Cc1ccc(C23CC4CC(CC(O)(C4)C2)C3)cc1N=Cc1cc(Br)ccc1O,-,-,-,0,-,-
Cc1nn(Cc2ccc(C(=O)Nc3ccccc3C(F)(F)F)o2)c(C)c1Br,0,34,0,-,0,-
O=C(NCc1ccccc1)NS(=O)(=O)c1ccccc1Cl,0,0,0,0,30,0
Cc1cc(C)cc(Nc2ncc3c(n2)CCCC3=O)c1,0,33,0,0,0,0
Cc1ccc(CNC(=O)c2ccc([N+](=O)[O-])o2)cc1,0,0,0,-,0,-
CN1/C(=C\C(=O)COc2ccc3c(c2)OCO3)C(C)(C)c2ccccc21,0,0,0,0,0,88.9
O=C(CSc1nnc(-c2ccc(Cl)cc2Cl)o1)Nc1ccccc1,-,-,-,0,-,-
CSCCOC(=O)C1=C(C)NC(=O)NC1c1ccc(O)c([N+](=O)[O-])c1 (stereo unspecified),-,-,-,0,-,-
COc1cccc(Nc2c([N+](=O)[O-])c(=O)n(C)c3ccccc23)c1,-,-,-,0,-,-
CCOc1ccc(/C=C/C(=O)Nc2cc([N+](=O)[O-])ccc2C)cc1OC,-,-,-,0,-,-
CCCn1nnnc1NC(=O)CSc1ccc(Cl)cc1,0,0,0,0,0,74.6
SMILES,PLAP act,PostGolgi ctrl,E coli WT exp,HePTP inh,PostGolgi yeast,Ecoli tolC
O=C(Nc1ccccc1N1CCN(C(=O)c2ccccc2)CC1)c1cc(Br)ccc1Cl,0,30.9,0,-,0,-
O=C(Nc1nc(-c2ccc3ccccc3c2)cs1)c1cc(Cl)ccc1Cl,-,-,-,0,-,-
O=C(N/C(=C/c1ccc(Cl)cc1)c1nc2ccccc2[nH]1)c1ccccc1,-,-,-,0,-,-
Cc1ccccc1OCc1nnc2c3cnn(C)c3ncn12,0,34.2,0,0,0,0
Cc1ccc(NC(=O)/C(=C/c2ccccc2Cl)NC(=O)c2ccc(C)cc2)cc1,-,-,-,0,-,-
O=C(COc1cccc2ccccc12)NNC(=O)Nc1ccccc1,0,0,0,-,0,-
COc1cc(C(=O)Nc2nnc(-c3sccc3C)s2)cc(OC)c1OC,0,36,0,0,0,0
Cc1ccc(NC(CNS(=O)(=O)c2ccc(Cl)cc2)c2ccccc2)cc1 (stereo unspecified),0,30.5,0,-,0,-
CCOC(=O)N/N=C/c1ccc(F)cc1,0,0,0,0,0,-
O=C(O)c1cccc(CN2C(=O)SC(Nc3ccccc3)C2=O)c1 (stereo unspecified),0,0,0,0,0,0
NC(=O)c1nn2c(c1Br)NC(c1ccccc1)CC2C(F)(F)F (stereo unspecified),-,-,-,0,-,-
CCCCCn1c(N2CCC(Cc3ccccc3)CC2)nc2c1c(=O)[nH]c(=O)n2C,-,-,-,0,-,71
CCOC(=O)c1sc(NC(=O)c2ccc(Cl)s2)cc1C,0,0,0,0,0,0
CC(=O)N1CCN=C1SCc1ccc(Cl)cc1,0,35,0,0,0,0
COc1ccc(OC)c(C2=NOC(C(=O)Nc3cc(C)nn3-c3ccccc3)C2)c1 (stereo unspecified),0,41.5,0,0,0,0
CCCCOC(=O)c1ccc(NC(=O)COc2ccc([N+](=O)[O-])cc2)cc1,-,-,-,0,-,-
CCOC(=O)c1cnn2c(C)cc(C)nc12,-,-,-,0,-,-
C=CCN(CC=C)S(=O)(=O)c1ccc2nc(NC(=O)C(C)C)sc2c1,0,0,0,0,0,100
Cn1c(SCC(=O)n2c3c(c4ccccc42)CCCC3)nnc1-c1ccccc1,0,34,0,-,0,-
Cc1ccc(NC(=O)C(=O)N/N=C/c2cccs2)cc1,-,-,-,0,-,-
Cc1cc(N)n2ncc(-c3ccccc3)c2n1,0,0,0,0,0,0
N/C(=N\OC(=O)C(c1ccccc1)c1ccccc1)c1cccnc1,0,39.5,0,0,0,-
O=C(c1ccc(I)cc1)N1CCN(c2ccccc2)CC1,-,-,-,0,-,-
CCOC(=O)c1c(NC(=O)COc2ccccc2)sc(C(=O)Nc2ccccc2F)c1C,-,-,-,0,-,-
CCNC(=S)N(CCc1ccccc1)C1CC(=O)N(c2ccc(F)cc2)C1=O (stereo unspecified),-,-,-,0,-,-
SMILES,PLAP act,PostGolgi ctrl,E coli WT exp,HePTP inh,PostGolgi yeast,Ecoli tolC
COc1ccc2c(c1)C(C)=CC(C)(C)N2C(=O)CSc1nnc(-c2ccc(C)cc2)o1,0,0,0,0,52,0
COc1cc(NS(=O)(=O)c2ccc(NC(=O)NC3CCCCC3)cc2)nc(OC)n1,0,0,0,0,0,0
O=C1N/C(=N\N=C\c2ccc(O)cc2)SC1Cc1ccc(Br)cc1 (stereo unspecified),-,-,-,0,-,-
COc1ccccc1N1C(=O)/C(=C/c2ccc(N(C)C)cc2)SC1=S,-,-,-,0,-,-
Cc1ccccc1C(=O)NC(=S)NCC1CCCO1 (stereo unspecified),0,0,0,-,0,-
CCN(CC)c1ccc(C(=O)n2cnc3ccccc32)cc1,0,0,0,0,0,77.9
CN(C)c1ccc(C(=O)n2nnc3ccccc32)cc1,0,0,0,-,0,-
CN1CCN(CC(=O)N2c3ccccc3C(C)(c3ccccc3)CC2(C)C)CC1 (stereo unspecified),0,36,0,0,0,0
CC1C(c2ccccc2)NC(c2ccccc2)C(C)C1(O)C#Cc1ccccc1 (stereo unspecified),-,-,-,0,-,-
Cc1cccc(C(=O)NNC2=C(C(=O)C(F)(F)F)CCC2)c1O,2.3,0,0,0,0,-
O=C(NCc1cccnc1)c1nnc(Cc2ccc(F)cc2)o1,0,40.1,0,0,0,0
COc1cc(NS(=O)(=O)c2ccc(NC(=O)COc3ccccc3Cl)cc2)nc(OC)n1,0,0,0,0,0,71.5
CN1CCN(c2ccccc2NC(=O)c2cc3ccccc3o2)CC1,0,0,0,-,0,-
O=C(Oc1ccccc1)c1cc2ccccc2o1,0,0,0,0,0,71
CCOC(=O)c1cccnc1SCc1cc(=O)n2ccccc2n1,0,0,0,0,62.8,0
O=c1ccc(/C=C/c2ccccc2)nn1Cc1ccc(Cl)cc1Cl,0,0,0,-,0,-
Cc1ccc(N=Cc2c(O)n(-c3ccc4c(c3)OCO4)c(=O)c3ccccc23)cc1,0,0,0,-,30,-
Cc1ccc2nc(-c3ccc(NS(C)(=O)=O)cc3)cc(-c3ccccc3)c2c1,0,57.9,0,-,0,-
O=C(Nc1ccccc1)c1ccccc1O,0,0,0,0,0,0
